{"source": "paper PMC6445238", "about": "(Drug Design, Development and Therapy, 2019)", "key": {"[1]": {"assay": "MAD study, safety and tolerability", "assay_type": "in vivo, human", "conditions": "for Hyperbilirubinemia, number of subjects (%) / Hyperhidrosis, number of subjects (%) / Hypoesthesia, number of subjects (%) / Insomnia, number of subjects (%) / Muscle hemorrhage, number of subjects (%) / Musculoskeletal stiffness, number of subjects (%) / Nausea, number of subjects (%) / Neck pain, number of subjects (%) / Oropharyngeal pain, number of subjects (%) / Subjects with any TEAEs, number of subjects (%) / Vomiting, number of subjects (%) / Abdominal discomfort, number of subjects (%) / Abdominal pain, number of subjects (%) / Anxiety, number of subjects (%) / Back pain, number of subjects (%) / Diarrhea, number of subjects (%) / Dizziness, number of subjects (%) / Epistaxis, number of subjects (%) / Erythema of eyelid, number of subjects (%) / Erythema, number of subjects (%) / Headache, number of subjects (%): N=6", "outline": "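MAD cohorts were 6 active and 2 placebo healthy males, dosed once daily for 7 days, confined day −1 to day 8, with follow-up on day 14. Safety was monitored by vital signs, clinical labs, 12-lead ECG, physical exams, and AEs reported by subjects or observed by investigators. AEs were coded with MedDRA 19.1. Counts are given as subjects with AEs, % of the safety population. Placebo subjects were pooled.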"}, "[2]": {"conditions": "cited from earlier work"}, "[3]": {"test_system": "dopaminergic neuronal cells in the substantia nigra and striatum", "conditions": "ref unpublished data, cited from earlier work"}}, "data": [{"smiles": "Cc1nn(Cc2ccc(Br)cc2)c(C)c1NC(=O)CSc1ccccc1", "note": "[KM-819]", "values": [{"measurement": "Hyperbilirubinemia, number of subjects (%)", "setting": "[1]; 100 mg QD 7 days, young", "result": 0}, {"measurement": "Hyperhidrosis, number of subjects (%)", "setting": "[1]; 100 mg QD 7 days, young", "result": 0}, {"measurement": "Hypoesthesia, number of subjects (%)", "setting": "[1]; 100 mg QD 7 days, young", "result": 0}, {"measurement": "Insomnia, number of subjects (%)", "setting": "[1]; 100 mg QD 7 days, young", "result": 0}, {"measurement": "Muscle hemorrhage, number of subjects (%)", "setting": "[1]; 100 mg QD 7 days, young", "result": 0}, {"measurement": "Musculoskeletal stiffness, number of subjects (%)", "setting": "[1]; 100 mg QD 7 days, young", "result": 0}, {"measurement": "Nausea, number of subjects (%)", "setting": "[1]; 100 mg QD 7 days, young", "result": "1 (16.7)"}, {"measurement": "Neck pain, number of subjects (%)", "setting": "[1]; 100 mg QD 7 days, young", "result": 0}, {"measurement": "Oropharyngeal pain, number of subjects (%)", "setting": "[1]; 100 mg QD 7 days, young", "result": 0}, {"measurement": "Subjects with any TEAEs, number of subjects (%)", "setting": "[1]; 100 mg QD 7 days, young", "result": "4 (66.7)"}, {"measurement": "Vomiting, number of subjects (%)", "setting": "[1]; 100 mg QD 7 days, young", "result": 0}, {"measurement": "Abdominal discomfort, number of subjects (%)", "setting": "[1]; 200 mg QD 7 days, elderly", "result": 0}, {"measurement": "Abdominal pain, number of subjects (%)", "setting": "[1]; 200 mg QD 7 days, elderly", "result": "1 (16.7)"}, {"measurement": "Anxiety, number of subjects (%)", "setting": "[1]; 200 mg QD 7 days, elderly", "result": 0}, {"measurement": "Back pain, number of subjects (%)", "setting": "[1]; 200 mg QD 7 days, elderly", "result": "2 (33.3)"}, {"measurement": "Diarrhea, number of subjects (%)", "setting": "[1]; 200 mg QD 7 days, elderly", "result": "1 (16.7)"}, {"measurement": "Dizziness, number of subjects (%)", "setting": "[1]; 200 mg QD 7 days, elderly", "result": 0}, {"measurement": "Epistaxis, number of subjects (%)", "setting": "[1]; 200 mg QD 7 days, elderly", "result": 0}, {"measurement": "Erythema of eyelid, number of subjects (%)", "setting": "[1]; 200 mg QD 7 days, elderly", "result": 0}, {"measurement": "Erythema, number of subjects (%)", "setting": "[1]; 200 mg QD 7 days, elderly", "result": 0}, {"measurement": "Headache, number of subjects (%)", "setting": "[1]; 200 mg QD 7 days, elderly", "result": "1 (16.7)"}, {"measurement": "Hyperbilirubinemia, number of subjects (%)", "setting": "[1]; 200 mg QD 7 days, elderly", "result": 0}, {"measurement": "Hyperhidrosis, number of subjects (%)", "setting": "[1]; 200 mg QD 7 days, elderly", "result": 0}, {"measurement": "Hypoesthesia, number of subjects (%)", "setting": "[1]; 200 mg QD 7 days, elderly", "result": 0}, {"measurement": "Insomnia, number of subjects (%)", "setting": "[1]; 200 mg QD 7 days, elderly", "result": "1 (16.7)"}, {"measurement": "Muscle hemorrhage, number of subjects (%)", "setting": "[1]; 200 mg QD 7 days, elderly", "result": "1 (16.7)"}, {"measurement": "Musculoskeletal stiffness, number of subjects (%)", "setting": "[1]; 200 mg QD 7 days, elderly", "result": 0}, {"measurement": "Nausea, number of subjects (%)", "setting": "[1]; 200 mg QD 7 days, elderly", "result": 0}, {"measurement": "Neck pain, number of subjects (%)", "setting": "[1]; 200 mg QD 7 days, elderly", "result": "1 (16.7)"}, {"measurement": "Oropharyngeal pain, number of subjects (%)", "setting": "[1]; 200 mg QD 7 days, elderly", "result": 0}, {"measurement": "Subjects with any TEAEs, number of subjects (%)", "setting": "[1]; 200 mg QD 7 days, elderly", "result": "3 (50.0)"}, {"measurement": "Vomiting, number of subjects (%)", "setting": "[1]; 200 mg QD 7 days, elderly", "result": 0}, {"measurement": "Abdominal discomfort, number of subjects (%)", "setting": "[1]; 200 mg QD 7 days, young", "result": "1 (16.7)"}, {"measurement": "Abdominal pain, number of subjects (%)", "setting": "[1]; 200 mg QD 7 days, young", "result": 0}, {"measurement": "Anxiety, number of subjects (%)", "setting": "[1]; 200 mg QD 7 days, young", "result": 0}, {"measurement": "Back pain, number of subjects (%)", "setting": "[1]; 200 mg QD 7 days, young", "result": "1 (16.7)"}, {"measurement": "Diarrhea, number of subjects (%)", "setting": "[1]; 200 mg QD 7 days, young", "result": 0}, {"measurement": "Dizziness, number of subjects (%)", "setting": "[1]; 200 mg QD 7 days, young", "result": "2 (33.3)"}, {"measurement": "Epistaxis, number of subjects (%)", "setting": "[1]; 200 mg QD 7 days, young", "result": 0}, {"measurement": "Erythema of eyelid, number of subjects (%)", "setting": "[1]; 200 mg QD 7 days, young", "result": 0}, {"measurement": "Erythema, number of subjects (%)", "setting": "[1]; 200 mg QD 7 days, young", "result": 0}, {"measurement": "Headache, number of subjects (%)", "setting": "[1]; 200 mg QD 7 days, young", "result": "5 (83.3)"}, {"measurement": "Hyperbilirubinemia, number of subjects (%)", "setting": "[1]; 200 mg QD 7 days, young", "result": "1 (16.7)"}, {"measurement": "Hyperhidrosis, number of subjects (%)", "setting": "[1]; 200 mg QD 7 days, young", "result": 0}, {"measurement": "Hypoesthesia, number of subjects (%)", "setting": "[1]; 200 mg QD 7 days, young", "result": "2 (33.3)"}, {"measurement": "Insomnia, number of subjects (%)", "setting": "[1]; 200 mg QD 7 days, young", "result": 0}, {"measurement": "Muscle hemorrhage, number of subjects (%)", "setting": "[1]; 200 mg QD 7 days, young", "result": 0}, {"measurement": "Musculoskeletal stiffness, number of subjects (%)", "setting": "[1]; 200 mg QD 7 days, young", "result": "1 (16.7)"}, {"measurement": "Nausea, number of subjects (%)", "setting": "[1]; 200 mg QD 7 days, young", "result": "4 (66.7)"}, {"measurement": "Neck pain, number of subjects (%)", "setting": "[1]; 200 mg QD 7 days, young", "result": 0}, {"measurement": "Oropharyngeal pain, number of subjects (%)", "setting": "[1]; 200 mg QD 7 days, young", "result": "1 (16.7)"}, {"measurement": "Subjects with any TEAEs, number of subjects (%)", "setting": "[1]; 200 mg QD 7 days, young", "result": "5 (83.3)"}, {"measurement": "Vomiting, number of subjects (%)", "setting": "[1]; 200 mg QD 7 days, young", "result": "4 (66.7)"}, {"measurement": "Abdominal discomfort, number of subjects (%)", "setting": "[1]; 400 mg QD 7 days, young", "result": 0}, {"measurement": "Abdominal pain, number of subjects (%)", "setting": "[1]; 400 mg QD 7 days, young", "result": 0}, {"measurement": "Anxiety, number of subjects (%)", "setting": "[1]; 400 mg QD 7 days, young", "result": 0}, {"measurement": "Back pain, number of subjects (%)", "setting": "[1]; 400 mg QD 7 days, young", "result": "1 (16.7)"}, {"measurement": "Diarrhea, number of subjects (%)", "setting": "[1]; 400 mg QD 7 days, young", "result": 0}, {"measurement": "Dizziness, number of subjects (%)", "setting": "[1]; 400 mg QD 7 days, young", "result": 0}, {"measurement": "Epistaxis, number of subjects (%)", "setting": "[1]; 400 mg QD 7 days, young", "result": "1 (16.7)"}, {"measurement": "Erythema of eyelid, number of subjects (%)", "setting": "[1]; 400 mg QD 7 days, young", "result": "1 (16.7)"}, {"measurement": "Erythema, number of subjects (%)", "setting": "[1]; 400 mg QD 7 days, young", "result": 0}, {"measurement": "Headache, number of subjects (%)", "setting": "[1]; 400 mg QD 7 days, young", "result": "4 (66.7)"}, {"measurement": "Hyperbilirubinemia, number of subjects (%)", "setting": "[1]; 400 mg QD 7 days, young", "result": 0}, {"measurement": "Hyperhidrosis, number of subjects (%)", "setting": "[1]; 400 mg QD 7 days, young", "result": "1 (16.7)"}, {"measurement": "Hypoesthesia, number of subjects (%)", "setting": "[1]; 400 mg QD 7 days, young", "result": 0}, {"measurement": "Insomnia, number of subjects (%)", "setting": "[1]; 400 mg QD 7 days, young", "result": 0}, {"measurement": "Muscle hemorrhage, number of subjects (%)", "setting": "[1]; 400 mg QD 7 days, young", "result": 0}, {"measurement": "Musculoskeletal stiffness, number of subjects (%)", "setting": "[1]; 400 mg QD 7 days, young", "result": "1 (16.7)"}, {"measurement": "Nausea, number of subjects (%)", "setting": "[1]; 400 mg QD 7 days, young", "result": 0}, {"measurement": "Neck pain, number of subjects (%)", "setting": "[1]; 400 mg QD 7 days, young", "result": 0}, {"measurement": "Oropharyngeal pain, number of subjects (%)", "setting": "[1]; 400 mg QD 7 days, young", "result": 0}, {"measurement": "Subjects with any TEAEs, number of subjects (%)", "setting": "[1]; 400 mg QD 7 days, young", "result": "5 (83.3)"}, {"measurement": "Vomiting, number of subjects (%)", "setting": "[1]; 400 mg QD 7 days, young", "result": 0}, {"measurement": "subjects withdrawn due to AEs", "setting": "[1]; MAD, headache", "result": 2}, {"measurement": "serious adverse events (SAEs) reported", "setting": "[1]; MAD, headache, considered unlikely related to KM-819", "result": 1}, {"measurement": "no observed adverse effect level (NOAEL)", "setting": "[2]; 4-week rat toxicology study", "result": 500, "unit": "mg/kg/day"}, {"measurement": "adverse effects after repeated administration", "setting": "[2]; 4 weeks, up to 500 mg/kg/day", "result": "did not show adverse effects"}, {"measurement": "behavioral impairments", "setting": "[3]", "result": "improved the behavioral impairments"}, {"measurement": "protection of dopaminergic neuronal cells", "setting": "[3]; substantia nigra and striatum", "result": "protected the dopaminergic neuronal cells"}]}]}
